ChEMBL document CHEMBL1126041, “Leukotriene B4 receptor antagonists: the LY255283 series of hydroxyacetophenones” (J Med Chem, 1992)

Columns and labels:
[1] = target: Leukotriene B4 receptor 1 (Homo sapiens) (UniProt Q15722); assay: Inhibition of binding of [3H]LTB4 to the leukotriene B4 receptor of human peripheral neutrophils (PMN) at a concentration of 10 uM.
Method in brief: (§1)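 Neutrophils isolated by Ficoll-Hypaque centrifugation, dextran 70 sedimentation and hypotonic lysis (≥90% neutrophils, ≥90% viable), 2 × 10^7 cells/mL in Hank's balanced salt solution with 0.1% ovalbumin. Compound in DMSO plus 2.65 nM [3H]LTB4 (stock), 10 min at 4 °C. Cells spun through dibutyl/dinonyl phthalate (7:2), pellet counted by scintillation. Triplicate incubations averaged. Reported as % inhibition of specific binding; nonspecific binding taken with >2000-fold excess unlabeled LTB4.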

[2] = target: Leukotriene B4 receptor (Homo sapiens) (UniProt Q9NPC1+Q15722); assay: Inhibition of [3H]LTB4 binding to leukotriene B4 receptor of human peripheral neutrophils (PMN) at a concentration of 0.1 uM.; format: protein assay; method in brief: as §1
Sequence of Leukotriene B4 receptor (Homo sapiens) (Q15722 whole entry, looked up): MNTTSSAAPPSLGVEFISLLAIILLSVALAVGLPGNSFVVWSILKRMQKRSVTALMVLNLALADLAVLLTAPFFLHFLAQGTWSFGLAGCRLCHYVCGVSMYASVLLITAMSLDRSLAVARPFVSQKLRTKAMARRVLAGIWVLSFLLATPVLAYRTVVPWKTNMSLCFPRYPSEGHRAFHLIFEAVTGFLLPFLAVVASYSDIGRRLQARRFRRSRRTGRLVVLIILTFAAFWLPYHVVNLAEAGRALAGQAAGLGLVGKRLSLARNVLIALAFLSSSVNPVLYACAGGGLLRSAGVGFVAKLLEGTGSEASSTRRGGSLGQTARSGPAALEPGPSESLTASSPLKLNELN
Sequence of Leukotriene B4 receptor (Homo sapiens) (Q9NPC1 whole entry, looked up): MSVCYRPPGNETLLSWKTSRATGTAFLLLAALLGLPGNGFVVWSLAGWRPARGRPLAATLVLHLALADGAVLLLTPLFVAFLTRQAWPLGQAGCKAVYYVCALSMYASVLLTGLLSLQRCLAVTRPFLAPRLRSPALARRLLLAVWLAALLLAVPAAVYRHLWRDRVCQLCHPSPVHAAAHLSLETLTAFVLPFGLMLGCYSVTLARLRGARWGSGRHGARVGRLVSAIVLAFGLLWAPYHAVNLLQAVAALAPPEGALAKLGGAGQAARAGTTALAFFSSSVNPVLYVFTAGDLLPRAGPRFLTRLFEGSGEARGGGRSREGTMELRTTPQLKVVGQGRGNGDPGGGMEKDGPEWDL

[3] = target: Leukotriene B4 receptor 1 (Homo sapiens) (UniProt Q15722); assay: Inhibition of [3H]LTB4 binding to leukotriene B4 receptor from human peripheral neutrophils (PMN), at a concentration of 1 uM; method in brief: as §1

Sequence of Leukotriene B4 receptor 1 (Homo sapiens) (Q15722 whole entry): as the sequence (Q15722 whole entry, looked up) above

Compound	inhibition [1] [%]	inhibition [2] [%]	inhibition [3] [%]
CCc1cc(C(C)=O)c(O)cc1OCCCCCC(C)(C)C#N	85	17	53
COCc1cc(C(C)=O)c(O)cc1OCCCCCCC#N	47	–	7
CCc1cc(C(C)=O)c(O)cc1OCCCCCCSC	71	–	14
C=CCc1cc(C(C)=O)c(O)cc1OCCCCCC(=O)NO	85	–	28
CC(=O)c1cc(C(C)=O)c(OCCCCC#N)cc1O	8	–	0
CCCc1cc(C(C)=O)c(O)cc1OCCCCN	6	–	0
C=CCc1cc(C(C)=O)c(O)cc1OCCCCCC(=O)N(C)C	92	–	54
CCCc1c(OCCCCC#N)ccc(C(C)=O)c1O	0	–	9
CCCc1cc(C(C)=O)c(Cl)cc1OCCCCC#N	35	–	13
C=CCc1cc(C(C)=O)c(O)cc1OCCCCO	48	–	9
C=CCc1cc(C(C)=O)c(O)cc1OCCCCCCCC#N	88	–	52
C=CCc1cc(C(C)=O)c(O)cc1OCc1ccc(C#N)cc1	22	–	28
CCc1cc(C(C)=O)c(O)cc1OCCCC(C)(C)C#N	85	13	46
C=CCc1cc(C(C)=O)c(O)cc1OCCCCCC(=O)OC	106	–	65
C=CCc1cc(C(=O)CCCCCCCCC)c(O)cc1OCCCCC#N	10	–	7
CCc1cc(C(C)=O)c(O)cc1OCCCCC#N	92	–	57
CCCCCc1cc(C(C)=O)c(O)cc1OCCCCC#N	31	–	14
CCCc1cc(C(C)=O)ccc1OCCCCC#N	44	–	19
CCc1cc(C(C)=O)c(O)cc1OCCCCN(C)C	4	–	3
CCc1cc(C(C)=O)c(O)cc1OCCCCCC(C)(C)c1nnn(C)n1	95	16	66
CCc1cc(C(C)=O)c(O)cc1OCCCCCCC(=O)NC	97	–	54
CCc1cc(C(C)=O)c(O)cc1OCCCCCC(C)(C)C(=O)O	104	20	73

Compound	inhibition [1] [%]	inhibition [2] [%]	inhibition [3] [%]
CCc1cc(C(C)=O)c(O)cc1OCCCCCCC(=O)N(C)C	100	–	61
CCc1cc(C(C)=O)c(O)cc1OCc1ccc(C#N)cc1	7	0	11
C=CCc1cc(C(C)=O)c(O)cc1OCCCCCCC#N	97	–	63
CC(=O)c1cc(C=O)c(OCCCCC#N)cc1O	6	–	3
CC(=O)c1cc(C)c(OCCCCC#N)cc1O	79	–	35
C=CCc1cc(C(=O)CC)c(O)cc1OCCCCC#N	77	–	36
CCCc1cc(C(C)=O)c(O)c(CCC)c1OCCCCC#N	0	–	0
CCc1cc(C(C)=O)c(O)cc1OCCCCc1nnn[nH]1	49	–	19
C=CCc1cc(C(C)=O)c(O)cc1OCCCCC	60	–	23
C=CCc1cc(C(C)=O)c(O)cc1OCCCCCCC	31	–	8
C=CCc1cc(C(C)=O)c(O)cc1OCc1cccc(C#N)c1	71	25	58
C=CCc1cc(C(C)=O)c(O)cc1OCCCCCCCCCCC#N	50	–	14
CCc1cc(C(C)=O)c(O)cc1OCc1ccc(C(=O)O)cc1	22	–	0
C=CCc1cc(C(C)=O)c(O)cc1OCc1cccc(CC#N)c1	16	–	0
C=CCc1cc(C(C)=O)c(O)cc1OCCCCCC(C)=O	98	–	58
C=CCc1cc(C(C)=O)c(O)cc1OCCCCC#N	92	–	57
CC(=O)c1cc(CC2CO2)c(OCCCCC#N)cc1O (stereo not drawn)	62	–	24
CCc1cc(C(C)=O)c(O)c(C)c1OCCCCCC(C)(C)c1nnn[nH]1	42	–	9
C=CCc1cc(C(C)=O)c(O)cc1OCc1ccc(CC#N)cc1	30	–	17
CCc1cc(C(C)=O)c(O)cc1OCCCCCCC(=O)O	87	–	38
CCc1cc(C(C)=O)c(O)cc1OCCCCCn1cncn1	82	–	30
CCCc1cc(C(C)=O)c(O)cc1OCCCCCC(=O)O	73	–	24

Compound	inhibition [1] [%]	inhibition [2] [%]	inhibition [3] [%]
C=CCc1ccc(O)cc1OCCCCC#N	29	–	9
C=CCc1cc(C(C)=O)c(O)cc1OCCCCCC#N	81	–	41
CCCCc1cc(C(C)=O)c(O)cc1OCCCCC#N	41	–	13
CCc1cc(C(C)=O)c(O)cc1OCCCCCCCC(C)(C)C#N	66	6	29
C=CCc1cc(C(C)=O)c(O)cc1OCc1ccccc1C#N	47	–	6
CCc1cc(C(C)=O)c(O)cc1OCCCCCCCC(C)(C)c1nnn[nH]1	–	49	96
CSCc1cc(C(C)=O)c(O)cc1OCCCCCCC#N	97	–	64
C=CCc1cc(C(C)=O)c(O)cc1OCCCC#N	47	–	6
CCc1cc(C(C)=O)c(O)cc1OCCCCCCC(C)(C)C#N	65	11	30
CCc1cc(C(C)=O)c(O)cc1OCCCC(C)(C)c1nnn[nH]1	100	28	76
CCCc1cc(C(C)=O)c(O)cc1OCCCCNC(C)=O	71	–	23
CCc1cc(C(C)=O)c(O)cc1OCc1cccc(C#N)c1	58	18	61
CCc1cc(C(C)=O)c(O)cc1OCCCC(C)(C)C(=O)O	89	12	43
CCc1cc(C(C)=O)c(O)cc1OCCCCCCS(C)(=O)=O	99	–	62
CC(=O)c1cc(CO)c(OCCCCCCC#N)cc1O	40	–	8
C=CCc1cc(C(C)=O)c(O)cc1OCCCCCCCCC#N	86	–	50
CCCc1cc(C(C)=O)c(O)cc1OCCCCC#N	84	–	37
CCc1cc(C(C)=O)c(O)cc1Oc1cccc(C#N)c1	11	–	8
CCc1cc(C(C)=O)c(O)cc1OCCCCCCc1nnn[nH]1	91	–	60
CCc1cc(C(C)=O)c(O)cc1OCCCCC(C)(C)c1nnn[nH]1	–	17	66
CCc1cc(C(C)=O)c(O)cc1OCCCCCC[S+](C)[O-] (stereo not drawn)	92	–	50
CCc1cc(C(C)=O)c(O)cc1OCCCCCCC(=O)Nc1nn[nH]n1	101	–	83

Compound	inhibition [1] [%]	inhibition [2] [%]	inhibition [3] [%]
CC(=O)c1ccc(OCCCCC#N)cc1O	0	–	0
CCCc1cc(C(C)=O)c(O)cc1OCCCCC(=O)O	11	–	0
CCC1(c2ccc(N)cc2)CCC(=O)NC1=O (stereo not drawn)	82	–	29
CCc1cc(C(C)=O)c(O)cc1OCCCCCCC#N	103	–	73
C=CCc1cc(C(C)=O)c(O)cc1OCCCCCC(C)(C)O	98	–	60
CCc1cc(C(C)=O)c(O)cc1OCCCCCC(C)(C)c1nn[nH]n1	102	56	93
CCc1cc(C(C)=O)c(O)cc1OCCCCCCC(C)(C)c1nnn[nH]1	–	13	67
CCc1cc(C(C)=O)c(O)cc1OCCCCN1CCOCC1	32	–	9
CC(=O)c1cc(C(C)(C)C)c(OCCCCCC(C)(C)C#N)cc1O	1	–	2
C#CCCCCOc1cc(O)c(C(C)=O)cc1CC=C	74	–	29
C=CCc1cc(C(C)=O)c(O)cc1OCCCC	32	–	8
C=CCCCCOc1cc(O)c(C(C)=O)cc1CC=C	73	–	27
CCc1cc(C(C)=O)c(O)cc1OCCCC(C)(C)C(N)=O	92	16	51
C=CCc1cc(C(C)=O)c(O)cc1OCC#N	20	–	2
CCc1cc(C(C)=O)c(O)cc1OCCCCCC(C)(C)c1nnnn1C	99	14	59
C=CCc1cc(C(C)=O)c(O)cc1OCCCCCC	50	–	9
C=CCc1cc(C(=O)c2ccccc2)c(O)cc1OCCCCC#N	33	–	5
CCCCCCc1cc(C(C)=O)c(O)cc1OCCCCC#N	51	–	13
C=CCc1cc(C(C)=O)c(O)cc1OCCCCCC(N)=O	88	–	37
C=CCc1cc(C(C)=O)c(OC)cc1OCCCCC#N	13	–	8
CC(=O)c1cc(CC(C)O)c(OCCCCC#N)cc1O (stereo not drawn)	10	–	6
